Results from ChEMBL document CHEMBL1151848, “Aryl nucleoside H-phosphonates. Part 16: synthesis and anti-HIV-1 activity of di-aryl nucleoside phosphotriesters” (Bioorg Med Chem, 2009).

Assays:
[1] = Chemical stability assessed as enzymatic hydrolysis half life in RPMI-1640 culture medium containing heat non-inactivated fetal bovine serum by HPLC analysis; assay type: physicochemical; conditions: cattle
Method in brief: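 Enzymatic hydrolysis by phosphoesterases was followed in RPMI-1640 containing heat non-inactivated FBS (RPMI/FBS 9:1, v/v).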

[2] = Chemical stability in RPMI-1640 culture medium at 2 uM up to 6 days by HPLC analysis; assay type: physicochemical; conditions: 144 h

In the case of `Cc1ccc(OP(=O)(O)OC[C@H]2O[C@@H](n3cc(C)c(=O)[nH]c3=O)C[C@@H]2N=[N+]=[N-])cn1`, the half-life [1] is reported as 28.9 h and the Stability [2] is reported as “Stable”.
For `O=c1ccn([C@H]2CC[C@@H](COP(=O)(O)Oc3ccccc3)O2)c(=O)[nH]1`, the half-life [1] was 25.1 h and the Stability [2] was “Stable”.
In the case of `Cc1cn([C@H]2C[C@H](N=[N+]=[N-])[C@@H](COP(=O)(O)Oc3cncc(Cl)c3)O2)c(=O)[nH]c1=O`, the half-life [1] is reported as 7.27 h and the Stability [2] is reported as “Stable”.
For `Cc1cn([C@H]2C[C@H](N=[N+]=[N-])[C@@H](COP(=O)(O)Oc3ccncc3)O2)c(=O)[nH]c1=O`, the half-life [1] was 8.07 h and the Stability [2] was “Stable”.
With `Cc1cn([C@H]2C[C@H](N=[N+]=[N-])[C@@H](COP(=O)(O)Oc3ccc(C#N)cc3)O2)c(=O)[nH]c1=O` the half-life [1] was 7.08 h and the Stability [2] was “Stable”.
With `Cc1cn([C@H]2C[C@H](N=[N+]=[N-])[C@@H](COP(=O)(O)Oc3cccnc3)O2)c(=O)[nH]c1=O` the half-life [1] was 3.88 h and the Stability [2] was “Stable”.
With `Cc1cn([C@H]2C[C@H](N=[N+]=[N-])[C@@H](COP(=O)(O)Oc3ccc(Br)cc3)O2)c(=O)[nH]c1=O` the half-life [1] was 7.97 h and the Stability [2] was “Stable”.
For `Cc1cn([C@H]2C[C@H](N=[N+]=[N-])[C@@H](COP(=O)(O)Oc3ccc(Cl)cc3Cl)O2)c(=O)[nH]c1=O`, the half-life [1] was 3.03 h and the Stability [2] was “Stable”.
With `O=c1ccn([C@H]2CC[C@@H](COP(=O)(O)Oc3cccnc3)O2)c(=O)[nH]1` the half-life [1] was 50.2 h and the Stability [2] was “Stable”.
In the case of `O=c1ccn([C@H]2CC[C@@H](COP(=O)(O)Oc3ccncc3)O2)c(=O)[nH]1`, the half-life [1] is reported as 23.6 h and the Stability [2] is reported as “Stable”.
For `Cc1cn([C@H]2C[C@H](N=[N+]=[N-])[C@@H](COP(=O)(O)Oc3cccnc3Cl)O2)c(=O)[nH]c1=O`, the half-life [1] was 16.3 h and the Stability [2] was “Stable”.
With `Cc1ncccc1OP(=O)(O)OC[C@H]1O[C@@H](n2cc(C)c(=O)[nH]c2=O)C[C@@H]1N=[N+]=[N-]` the half-life [1] was 15.8 h and the Stability [2] was “Stable”.
With `Cc1cn([C@H]2C[C@H](N=[N+]=[N-])[C@@H](COP(=O)(O)Oc3ccc(Cl)cc3)O2)c(=O)[nH]c1=O` the half-life [1] was 5.5 h and the Stability [2] was “Stable”.
